A selection: hits, their analogues and other compounds. The true share with any hit is near 2.9%.
ATG4B inhibitor: inhibitors of human ATG4B cysteine protease; ATG4B cleavage of LC3-PLA2, NBD-HPC fluorescence, 1 h; 340,000 compounds, 0.51% hits; Q9Y4P1; AID 504462; inhibition, % at 8.33 µM; in the data active = inhibition above about 40%
mABHD4 FP: inhibits mouse alpha/beta hydrolase domain 4 | purified mABHD4, FP-Rh probe fluorescence polarization | AID 720543 | inhibition, % at 8.92 µM | 370,000 compounds, 0.54% hits;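 active = inhibition exceeding the mean over every tested compound plus 3 SD, cut at about 30% in these data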;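 note: 0% = plate median of compound wells and 100% = S159A mutant with DMSO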
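System: mouse ABHD4 enzyme, wild type / Medium: HEPES pH 7.0, NaCl, Pluronic buffer / Reagent: FP-Rh activity-based fluorescent probe / Control set: S159A mutant high control, sample median low control / Detection: fluorescence polarization with parallel and perpendicular emission, 525/598 nm / Schedule: 45 min + 60 min at 25 °C / Compound dosing: 8.92 µM, single dose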
PRMT1 inh: inhibitors of human PRMT1; 370,000 compounds, 1.3% hits; recombinant PRMT1, activity-based probe fluorescence polarization; inhibition, % at 2.79 µM;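 active = inhibition above about 21% made by adding two undisclosed values, limit read from the data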
Target sequence (Q99873 whole entry, looked up): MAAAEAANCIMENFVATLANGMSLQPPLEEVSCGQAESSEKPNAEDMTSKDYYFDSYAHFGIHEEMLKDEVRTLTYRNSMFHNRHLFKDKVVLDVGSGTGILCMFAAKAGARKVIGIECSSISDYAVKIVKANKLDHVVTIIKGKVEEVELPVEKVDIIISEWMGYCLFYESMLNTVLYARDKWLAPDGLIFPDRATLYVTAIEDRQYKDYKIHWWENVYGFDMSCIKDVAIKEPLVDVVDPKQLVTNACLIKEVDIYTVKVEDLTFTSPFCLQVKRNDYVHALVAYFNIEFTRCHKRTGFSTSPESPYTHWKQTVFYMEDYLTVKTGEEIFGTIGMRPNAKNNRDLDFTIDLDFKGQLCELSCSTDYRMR
SIAE inh: human SIAE inhibition, primary screen; SIAE FP-Rh probe binding, fluorescence polarization; 370,000 compounds, 0.69% hits; inhibition, % at 9.66 µM; Q9HAT2;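 active = inhibition above a cutoff: mean of compounds within the control limits plus 3 SD of those, cut at about 17% in these data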;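 note: 0% = plate median of compound wells and 100% = probe without SIAE protein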
TCR-CD3 inh: blocks the human TCR-CD3 interaction; inhibition, % at 9.4 µM; 360,000 compounds, 0.37% hits; TAMRA-labeled TCR probe fluorescence, biochemical; in the data active = inhibition above about 19%;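 note: recombinant mutant TCR 2C K166C tagged with TAMRA read by polarization; 0% = receptor in buffer alone and 100% = receptor with positive control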
HTRA1 inhibitor: HTRA1 (human) protease inhibition. Q92743. inhibition, % at 5.96 µM. 340,000 compounds, 0.5% hits. recombinant HTRA1, FP-rhodamine activity-based probe, fluorescence polarization; in the data active = inhibition above about 36%;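 note: 0% = enzyme with DMSO and 100% = wells lacking enzyme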
ATG4B confirm: confirmation of human ATG4B inhibitors; ATG4B protease fluorescent substrate cleavage assay; 320 compounds, 92% hits; inhibition, % at 8.33 µM; shares compounds with ATG4B inhibitor; in the data active = inhibition above about 39%
PLA2 ctr: inhibits human PLA2, flagging false ATG4B inhibitors; 1,600 compounds, 66% hits; shares compounds with ATG4B inhibitor; AID 588402; inhibition, % at 8.33 µM; purified PLA2, NBD-C6-HPC fluorescence, 45 min; in the data active = inhibition above about 50%
Target sequence (P04054 whole entry, looked up): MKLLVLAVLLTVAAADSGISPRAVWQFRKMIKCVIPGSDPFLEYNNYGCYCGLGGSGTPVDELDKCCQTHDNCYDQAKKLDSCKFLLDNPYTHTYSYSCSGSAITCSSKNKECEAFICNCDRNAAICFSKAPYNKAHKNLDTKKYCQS
Numbers without * were called inactive; . = not tested or not shown.

SMILES | ATG4B inhibitor | mABHD4 FP | PRMT1 inh | SIAE inh | TCR-CD3 inh | HTRA1 inhibitor | PLA2 ctr | others
O=C(/C=C/c1ccccc1)NC(NC(=S)Nc1cc(Cl)ccc1Cl)C(Cl)(Cl)Cl (centres undefined) | 42* | -43 | -1 | -4 | 7 | -32 | 30
Cc1cccc(Cn2cc(CN3CC(N(C)CCCOC(=O)c4cc5ccccc5o4)CS3(=O)=O)nn2)c1 (centres undefined) | . | 3 | 0 | 3 | . | . | .
CCOC(=O)[C@@]12CCCC=C1N(CCc1ccc(Cl)cc1)C(=O)[C@H]2CC(=O)N1CCCC1 | . | 3 | 1 | 3 | . | . | .
O=C1C(NC(=O)N2c3ccccc3C=Cc3ccccc32)CCCCN1Cc1cccc(Cl)c1 (centres undefined) | . | -8 | 4 | -3 | . | . | .
O=C(c1ccccc1)c1cnc(Nc2ccccc2Cl)s1 | 44* | . | . | . | . | -46 | 46 | ATG4B confirm=65*
Cc1ccc(C(=O)c2cnc3ccccc3c2-c2ccccc2)cc1 | 69* | -8 | -2 | -2 | 1 | -36 | 82*
COc1ccc(NC(=O)c2ccc(=O)oc2)cc1 | 1 | 5 | 3 | 2 | 7 | -6 | .
COc1ccc(N2CCN(CCCNC(=O)CCc3cccc(F)c3)CC2)cc1 | . | 2 | 4 | 5 | . | . | .
CCC(C(=O)O)N1C(=O)/C(=C/C(C)=C/c2ccccc2)SC1=S (centres undefined) | 80* | -8 | 3 | 0 | -3 | -24 | 83*
CC1(C)CC(NC(=O)COc2ccc(Cl)cc2Cl)CC(C)(C)N1 | -3 | -3 | 0 | 4 | 1 | -5 | .
Cc1cccc(NC(=O)Cn2nnc(-c3ccccc3F)n2)c1C | . | 1 | -3 | 2 | . | . | .
Fc1ccc(CCNC(=S)Nc2ccc(F)c(Cl)c2)cc1 | 44* | -15 | 3 | -8 | -10 | -18 | 46 | ATG4B confirm=58*
COc1ccc(C=C(C#N)c2ccc(OC)cc2)cc1 | -3 | 0 | 4 | 6 | -4 | -24 | .
Cc1c(Cl)cccc1NC(=S)N1CCCN(Cc2ccc(F)cc2)C1 | 52* | -17 | -3 | -61 | 1 | -21 | 55*
O=C(c1ccc(Cl)cc1)c1oc2ccccc2c1CS(=O)(=O)c1ccccc1 | 43* | -1 | 1 | -2 | 0 | -7 | -11
C=CCn1c(COc2ccccc2-c2ccccc2)nnc1SCC(=O)NC(=O)NCc1ccco1 | 75* | -5 | 6 | -9 | -6 | -22 | 85*
O=C(O)CCCN1C(=O)C2C3CC(C2C1=O)C1C(c2ccccc2)c2sc(=O)[nH]c2SC31 (centres undefined) | -7 | -2 | 12 | 6 | 3 | 2 | .
COc1cc(OC)cc(-c2nc3ccccc3c(=O)n2OC(=O)c2ccccc2C)c1 | 45* | -5 | -2 | -8 | 5 | -16 | 31 | ATG4B confirm=67*
CC(C)N1CCCCC(NC(=O)c2ccc(Cl)cc2Cl)C1=O (centres undefined) | . | -7 | 6 | -4 | . | . | .
Cc1cc(-c2n[nH]c(=S)n2/N=C/c2c[nH]c3ccccc23)n[nH]1 | -4 | -7 | 8 | -2 | 5 | -3 | .
Cc1ccc(C)c(Cn2nnc(C(=O)Nc3ccc4c(c3)OCCO4)c2N)c1 | 55* | -1 | 3 | -5 | 2 | -9 | 65*
Cc1ccccc1CN1CCCCC(NC(=O)Nc2cccc(F)c2)C1=O (centres undefined) | . | 0 | 2 | -1 | . | . | .
Cc1ccc(-c2nnc(Sc3nc4ccccc4o3)c3ccccc23)cc1 | 0 | -2 | -1 | 3 | 7 | -17 | .
Cc1ccc(NC(=O)c2ccc(=O)[nH]n2)cc1C | 5 | 4 | -1 | 0 | 2 | -5 | .
NC(=O)c1ccc(NCCc2ccccc2)c([N+](=O)[O-])c1 | 49* | 3 | -3 | -5 | 8 | -8 | 66*
SMILES | ATG4B inhibitor | mABHD4 FP | PRMT1 inh | SIAE inh | TCR-CD3 inh | HTRA1 inhibitor | PLA2 ctr | others
CCCCOCCCNC(=O)C[C@H]1C[C@@]2(C(=O)OC)C(=C[C@H](C3CCCC3)O[C@@H]2C)N(Cc2ccccc2)C1=O | . | -1 | 3 | 15 | 2 | . | .
O=[N+]([O-])c1ccc(Nc2c3ccccc3nc3ccccc23)cc1 | 58* | 19 | 1 | 12 | 6 | 14 | 60*
O=C(Nc1nc(-c2ccccc2)cs1)NC1CCCCC1 | 58* | -12 | -2 | -5 | 4 | -28 | 66*
Cc1cc(C)cc(-n2c(C)cc(/C=C3\C(=N)N4N=C(CC(C)C)SC4=NC3=O)c2C)c1 | 44* | -7 | -3 | -5 | 4 | -10 | 47 | ATG4B confirm=46*
COc1cccc(NC(=O)Nc2c(-c3ccc(C)cc3)nc3ncccn23)c1 | . | 4 | 0 | 6 | . | . | .
COc1ccccc1N1C(=O)c2cccc3c(C(=O)O)ccc(c23)C1=O | -5 | 0 | -1 | 1 | 4 | 5 | .
NC(=O)C1CCN(C2=C(NS(=O)(=O)c3ccc(Br)cc3)C(=O)c3ccccc3C2=O)CC1 | 64* | 6 | 3 | 6 | -1 | 7 | 60*
Cc1ccc(S(=O)(=O)Nc2ccccc2)cc1[N+](=O)[O-] | -2 | -2 | -2 | -4 | 3 | 1 | .
C=CCN1C(=O)[C@H](CC(=O)NCCCOCCCC)[C@@]2(C(=O)OCC)CCCC=C12 | . | -1 | -8 | -1 | . | . | .
Cc1ccc(S(=O)(=O)Oc2ccc(/C=C3\C(=N)N4N=C(S(C)(=O)=O)SC4=NC3=O)cc2)cc1 | 66* | 2 | 3 | -31 | 7 | -18 | 77*
Cc1ccc(OCc2nnc(SCC(=O)Nc3ccccc3-c3ccccc3)n2Cc2ccco2)cc1 | . | -6 | 13 | -6 | . | . | .
O=C(N/N=C1\CC(c2ccccc2)Oc2ccccc21)c1ccc(O)cc1 (centres undefined) | 43* | -2 | -3 | -7 | 3 | -15 | 55*
CCOC(=O)[C@]12CCCC=C1N(CCCOC)C(=O)[C@@H]2CC(=O)NCC12CC3CC(CC(C3)C1)C2 | . | 2 | -4 | 6 | . | . | .
CS(=O)(=O)N1C[C@]2(c3ccccc3)CC1Cc1ccccc12 | . | 4 | 4 | 10 | . | . | .
Cc1ccc(OCc2nnc(SCC(=O)c3ccccc3)n2Cc2ccco2)cc1 | 60* | -10 | 4 | 1 | -7 | -36 | 63*
C=CCNC(=O)/C(=C/c1ccco1)NC(=O)c1ccc(Br)o1 | -8 | 8 | 9 | -6 | -3 | -1 | .
CON(C)C(=O)CC(CN(Cc1ccccc1)C(=O)OC(C)(C)C)c1ccc(Cl)cc1 (centres undefined) | 53* | -7 | -3 | -1 | 3 | -17 | 79*
